These results are taken from ChEMBL document CHEMBL3244172, “Easily hydrolyzable, water-soluble derivatives of (+/-)-alpha-5-[1-(indol-3-yl)ethyl]-2-methylamino-delta2-thiazoline-4-one, a novel antiviral compound” (J Med Chem, 1979).

For data set [1], the system named is Influenza A virus. The experiment in a line: Antiviral activity against Influenza A virus Port Chalmers/1/73 (H3N2) infected in ferret assessed as reduction in viral excretion by measuring hemagglutination units per ml at 16 mg/kg administered intranasally 7 times on day 0 and 9 times on day 1 to day 3 measured on day 4 relative to untreated control. The data set is classed as functional. The method, boiled down: (§1)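 Ferrets (700–1500 g, groups of three, untreated control group) were infected intranasally on day 0. Unanaesthetized animals received 0.2 mL of a 50 mg/mL solution in distilled water intranasally, from 2 h post-infection, hourly: 7 doses on day 0 and 9 daily on days +1 to +3. Nasal washings were titrated for hemagglutination with 0.5% washed chicken erythrocytes (HAU/mL) on days +2 to +4.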

Data set [2] in a line: Stability in unbuffered aqueous solutions at pH >6 assessed as compound decarboxylation. In kind it is physicochemical.
In data set [3] the test system is Mustela putorius furo. Nature of the data set: Toxicity in ferret infected with Influenza A virus Port Chalmers/1/73 (H3N2) assessed as change in body weight at 13 mg/kg administered intranasally 7 times on day 0 and 9 times on day 1 to day 3 measured after 7 days relative to untreated control. On the set-up: dose 13 mg/kg. The data set is classed as organism-based. The following applies: in vivo, inhaled_or_intranasal, 168 h. The method, boiled down: (§2)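 Infected ferrets (700–1500 g, groups of three, untreated controls) were dosed intranasally each hour with 0.2 mL of a 50 mg/mL solution in distilled water: 7 doses on day 0 and 9 on days +1 to +3. Body weight was recorded throughout and expressed as % change.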

For data set [4], the system named is Influenza A virus. The experiment in a line: Antiviral activity against Influenza A virus Port Chalmers/1/73 (H3N2) infected in ferret assessed as reduction in viral excretion by measuring hemagglutination units per ml at 16 mg/kg administered intranasally 7 times on day 0 and 9 times on day 1 to day 3 measured on day 3 relative to untreated control. The data set is classed as functional. The method in brief: as §1

The test system of data set [5] is Mustela putorius furo. Nature of the data set: Toxicity in ferret infected with Influenza A virus Port Chalmers/1/73 (H3N2) assessed as change in body weight at 8 mg/kg administered intranasally 7 times on day 0 and 9 times on day 1 to day 3 measured after 7 days relative to untreated control. The data set is classed as organism-based. Set-up: dose 8 mg/kg. Particulars: in vivo, inhaled_or_intranasal, 168 h. The method in brief:
as §2

The test system of data set [6] is Influenza A virus. The experiment in a line: Antiviral activity against Influenza A virus Port Chalmers/1/73 (H3N2) infected in ferret assessed as reduction in viral excretion by measuring hemagglutination units per ml at 13 mg/kg administered intranasally 7 times on day 0 and 9 times on day 1 to day 3 measured on day 3 relative to untreated control. In kind it is functional. The method, boiled down: as §1

In data set [7] the test system is Influenza A virus. The experiment in a line: Antiviral activity against Influenza A virus Port Chalmers/1/73 (H3N2) infected in ferret assessed as reduction in viral excretion by measuring hemagglutination units per ml at 13 mg/kg administered intranasally 7 times on day 0 and 9 times on day 1 to day 3 measured on day 4 relative to untreated control. The data set is classed as functional. The method, boiled down: as §1

The subject of data set [8] is Influenza A virus. Nature of the data set: Antiviral activity against Influenza A virus Port Chalmers/1/73 (H3N2) infected in ferret assessed as reduction in viral excretion by measuring hemagglutination units per ml at 13 mg/kg administered intranasally 7 times on day 0 and 9 times on day 1 to day 2 measured on day 2 relative to untreated control. The data set is classed as functional. The method in brief:
as §1

Data set [9] deals with Influenza A virus. Nature of the data set: Antiviral activity against Influenza A virus Port Chalmers/1/73 (H3N2) infected in ferret assessed as reduction in viral excretion by measuring hemagglutination units per ml at 8 mg/kg administered intranasally 7 times on day 0 and 9 times on day 1 to day 2 measured on day 2 relative to untreated control. The data set is classed as functional. The method in brief: as §1

Data set [10] in a line: Stability in unbuffered aqueous solutions at pH >6 assessed as compound hydrolysis. The following applies: unbuffered aqueous solution. The data set is classed as physicochemical.
A short description of data set [11]: Solubility in water. In kind it is physicochemical. The following applies: buffer.
The subject of data set [12] is Influenza A virus. Nature of the data set: Antiviral activity against Influenza A virus Port Chalmers/1/73 (H3N2) infected in ferret assessed as reduction in viral excretion by measuring hemagglutination units per ml at 8 mg/kg administered intranasally 7 times on day 0 and 9 times on day 1 to day 3 measured on day 4 relative to untreated control. The data set is classed as functional. The method, boiled down:
as §1

Data set [13] deals with Influenza A virus. Nature of the data set: Antiviral activity against Influenza A virus Port Chalmers/1/73 (H3N2) infected in ferret assessed as reduction in viral excretion by measuring hemagglutination units per ml at 16 mg/kg administered intranasally 7 times on day 0 and 9 times on day 1 to day 2 measured on day 2 relative to untreated control. The data set is classed as functional. The method in brief: as §1

The subject of data set [14] is Influenza A virus. The experiment in a line: Antiviral activity against Influenza A virus Port Chalmers/1/73 (H3N2) infected in ferret assessed as reduction in rectal temperature at 8 to 16 mg/kg administered intranasally 7 times on day 0 and 9 times on day 1 to day 3 relative to untreated control. In kind it is functional. Particulars: dose mg/kg 8-16. The method, boiled down: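 Infected ferrets (700–1500 g, groups of three, untreated controls) received hourly intranasal 0.2 mL of a 50 mg/mL aqueous solution: 7 doses on day 0 and 9 on days +1 to +3. Rectal temperature was recorded and readings >39.5 °C and >40.0 °C were counted on days +1 to +4.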

The subject of data set [15] is Mustela putorius furo. Nature of the data set: Toxicity in ferret infected with Influenza A virus Port Chalmers/1/73 (H3N2) assessed as change in body weight at 16 mg/kg administered intranasally 7 times on day 0 and 9 times on day 1 to day 3 measured after 7 days relative to untreated control. Set-up: dose 16 mg/kg. In kind it is organism-based. Particulars: in vivo, inhaled_or_intranasal, 168 h. The method, boiled down: as §2

A short description of data set [16]: Cytotoxicity against MDCK cells infected with Influenza A virus Port Chalmers/1/73 (H3N2) after 3 days by carbol fuchsin staining-based assay. The following applies: dog. The data set is classed as cell-based, Canis lupus familiaris. The method in brief: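 MDCK monolayers infected with influenza had compound in the agar overlay and were incubated 3 days at 33 °C. Monolayers were stained with carbol fuchsin or neutral red. MCC is the lowest concentration causing morphological cell abnormalities.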

The subject of data set [17] is Influenza A virus. The experiment in a line: Antiviral activity against Influenza A virus Port Chalmers/1/73 (H3N2) infected in ferret assessed as reduction in viral excretion by measuring hemagglutination units per ml at 7 mg/kg administered intranasally 7 times on day 0 and 9 times on day 1 to day 2 measured on day 2 relative to untreated control. In kind it is functional. The method, boiled down: as §1

Data set [18] concerns Influenza A virus. The experiment in a line: Antiviral activity against Influenza A virus Port Chalmers/1/73 (H3N2) infected in ferret assessed as reduction in viral excretion by measuring hemagglutination units per ml at 14 mg/kg administered intranasally 7 times on day 0 and 9 times on day 1 to day 3 measured on day 3 relative to untreated control. The data set is classed as functional. The method, boiled down:
as §1

Data set [19] relates to Mustela putorius furo. The experiment in a line: Toxicity in ferret infected with Influenza A virus Port Chalmers/1/73 (H3N2) assessed as change in body weight at 7 mg/kg administered intranasally 7 times on day 0 and 9 times on day 1 to day 3 measured after 7 days relative to untreated control. Set-up: dose 7 mg/kg. The data set is classed as organism-based. Particulars: in vivo, inhaled_or_intranasal, 168 h. The method, boiled down: as §2

Data set [20] deals with Mustela putorius furo. The experiment in a line: Toxicity in ferret infected with Influenza A virus Port Chalmers/1/73 (H3N2) assessed as change in body weight at 14 mg/kg administered intranasally 7 times on day 0 and 9 times on day 1 to day 3 measured after 7 days relative to untreated control. The data set is classed as organism-based. Set-up: dose 14 mg/kg. The following applies: in vivo, inhaled_or_intranasal, 168 h. The method, boiled down: as §2

In data set [21] the test system is Influenza A virus. Nature of the data set: Antiviral activity against Influenza A virus Port Chalmers/1/73 (H3N2) infected in ferret assessed as reduction in rectal temperature at 7 to 14 mg/kg administered intranasally 7 times on day 0 and 9 times on day 1 to day 3 relative to untreated control. The data set is classed as functional. Particulars: dose mg/kg 7-14. The method, boiled down:
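Ferrets (700–1500 g), three per group, infected intranasally on day 0 with influenza A/Port Chalmers/1/73 (H3N2). Dosed 0.2 mL of 50 mg/mL solution in distilled water by intranasal instillation, unanaesthetized, starting 2 h post-infection and repeated hourly. Untreated and ribavirin-treated groups served as controls. Rectal temperature readings >39.5 °C and >40.0 °C were counted on days +1 to +4.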

Data set [22] relates to Influenza A virus. The experiment in a line: Antiviral activity against Influenza A virus Port Chalmers/1/73 (H3N2) infected in MDCK cells at 1 mg/ml by agar diffusion method. In kind it is functional. Particulars: read-out: DIZ. The method, boiled down: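 Agar diffusion: compounds were diluted to 1 mg/mL in Eagle's MEM from stocks of 10 mg/mL in water or 100 mg/mL in DMSO. 0.02 mL went into 6 mm wells cut in the agar overlay above infected monolayers (influenza in MDCK, Coxsackie B1 in HeLa). Read-out was the diameter (mm) of the plaque-free inhibition zone around each well.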

The test system of data set [23] is Influenza A virus. Nature of the data set: Antiviral activity against Influenza A virus Port Chalmers/1/73 (H3N2) infected in MDCK cells assessed as plaque reduction after 3 days by agar diffusion method. The data set is classed as functional. The method in brief: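 Plaque reduction: varying compound concentrations were put in the agar overlay above infected monolayers. Coxsackie B1/HeLa was incubated 42 h at 37 °C; influenza/MDCK 3 days at 33 °C. PDD50 is the lowest concentration giving ≥50% fewer plaques than untreated controls.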

Data set [24] concerns Influenza A virus. Nature of the data set: Antiviral activity against Influenza A virus Port Chalmers/1/73 (H3N2) infected in ferret assessed as reduction in viral excretion by measuring hemagglutination units per ml at 14 mg/kg administered intranasally 7 times on day 0 and 9 times on day 1 to day 3 measured on day 4 relative to untreated control. The data set is classed as functional. The method in brief: as §1

For data set [25], the system named is Influenza A virus. The experiment in a line: Antiviral activity against Influenza A virus Port Chalmers/1/73 (H3N2) infected in ferret assessed as reduction in viral excretion by measuring hemagglutination units per ml at 14 mg/kg administered intranasally 7 times on day 0 and 9 times on day 1 to day 2 measured on day 2 relative to untreated control. The data set is classed as functional. The method, boiled down:
as §1

Data set [26] deals with Influenza A virus. The experiment in a line: Antiviral activity against Influenza A virus Port Chalmers/1/73 (H3N2) infected in ferret assessed as reduction in viral excretion by measuring hemagglutination units per ml at 7 mg/kg administered intranasally 7 times on day 0 and 9 times on day 1 to day 3 measured on day 4 relative to untreated control. The data set is classed as functional. The method in brief:
as §1

Data set [27] concerns Influenza A virus. The experiment in a line: Antiviral activity against Influenza A virus Port Chalmers/1/73 (H3N2) infected in ferret assessed as reduction in viral excretion by measuring hemagglutination units per ml at 7 mg/kg administered intranasally 7 times on day 0 and 9 times on day 1 to day 3 measured on day 3 relative to untreated control. In kind it is functional. The method, boiled down: as §1

For the compound `CNC1=NC(=O)C(C(C)c2cn(C(=O)OCC(C)(C)N(C)C)c3ccccc23)S1.Cl` (racemic), the Activity in [1] was below 4 HAU/ml; in data set [3] it was -3.3%; in data set [4], below 4 HAU/ml; in [5], -0.4%; in [6] it was below 4 HAU/ml; in data set [7], below 4 HAU/ml. Further, the Activity is below 4 HAU/ml in data set [8]; below 4 HAU/ml in data set [9]; below 4 HAU/ml in data set [12]; below 4 HAU/ml in data set [13]; -3.2% in [15]. The Stability result in data set [2] and in data set [10] was “Unstable” in each case. In data set [11], the solubility result is on record as “soluble”. The T in data set [14] is above 40 °C.

In [16], `NC(=O)c1ncn([C@@H]2O[C@H](CO)[C@@H](O)[C@H]2O)n1` [RIBAVIRIN] came in with an MCC at 72 h above 100 µg/mL. Further, the Activity was below 4 HAU/ml in [17]; -20.1% in [3]; below 4 HAU/ml in data set [18]; 12 HAU/ml in data set [6]; below 4 HAU/ml in data set [7]; -4.5% in data set [19]. Moreover, the Activity is reported as -22.2% in data set [20]; below 4 HAU/ml in [8]; below 4 HAU/ml in data set [24]; below 4 HAU/ml in [25]; below 4 HAU/ml in data set [26]; below 4 HAU/ml in [27]. For the same compound, the T in data set [21] was above 39.5 °C. For the same compound, the zone of inhibition at 1000 µg/mL in data set [22] amounted to 30 mm. Further, the PDD50 in data set [23] is 2 µg/mL.
